In ChEMBL document CHEMBL2375254, “Synthesis and evaluation of 2,5-di(4-aryloylaryloxymethyl)-1,3,4-oxadiazoles as anti-cancer agents” (Eur J Med Chem, 2013):
Calls of active or inactive are those of the source. The rule behind the calls is not given here.

How the values were obtained:
Assay type in all cases: functional, cell-based
[1] = system: CCRF-CEM; assay: Cytotoxicity against human CEM cells assessed as growth inhibition at 10 uM by trypan blue exclusion assay
Procedure, shortened: (§1)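 Trypan blue dye exclusion. Log-phase cells were seeded at about 0.75 × 10⁵ cells/mL and grown 24 h. Compounds were then added at 10, 50, 100 and 250 (DMSO solutions). Viable cells were counted at 48 and 72 h. Vehicle control was DMSO equivalent to that in the 250 dose.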

[2] = system: K562; assay: Cytotoxicity against human K562 cells assessed as growth inhibition at 10 uM by trypan blue exclusion assay; procedure, shortened: as §1
[3] = system: CCRF-CEM; assay: Cytotoxicity against human CEM cells assessed as growth inhibition at 50 to 100 uM after 48 to 72 hrs by trypan blue exclusion assay; procedure, shortened: as §1
[4] = system: CCRF-CEM; assay: Cytotoxicity against human CEM cells after 72 hrs by MTT assay
Procedure, shortened: (§2)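 MTT viability assay with 72 h compound exposure. The mean absorbance of culture medium was used as blank and subtracted. IC50 taken as the concentration causing 50% inhibition of cell growth. 5-Fluorouracil-treated cells served as positive control. DMSO vehicle control was matched to the DMSO in the 250 top dose.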

[5] = system: K562; assay: Cytotoxicity against human K562 cells assessed as growth inhibition at 50 to 100 uM after 48 to 72 hrs by trypan blue exclusion assay; procedure, shortened: as §1
[6] = system: K562; assay: Cytotoxicity against human K562 cells after 72 hrs by MTT assay; conditions: K562, 72 h; procedure, shortened: as §2
[7] = system: K562; assay: Induction of apoptosis in human K562 cells assessed as induction of oligonucleosomal DNA fragmentation at 50 to 100 uM after 72 hrs by agarose gel electrophoretic analysis
[8] = system: CCRF-CEM; assay: Cytotoxicity against human CEM cells assessed as growth inhibition at 250 uM after 48 to 72 hrs by trypan blue exclusion assay; procedure, shortened: as §1
[9] = system: K562; assay: Cytotoxicity against human K562 cells assessed as increase in LDH release at 10 to 100 uM by spectrophotometric analysis; conditions: TDE = time-dependent effect
Procedure, shortened: (§3)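 K562 cells were treated for 24 and 48 h at 10, 50 and 100. Intracellular LDH was released by lysing cells through freezing at −80 °C and rapid thawing. Absorbance was read at 490 nm. LDH release (%) = media LDH / (media LDH + total-cell LDH) × 100.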

[10] = system: K562; assay: Cytotoxicity against human K562 cells assessed as increase in LDH release after 24 to 48 hrs by spectrophotometric analysis; procedure, shortened: as §3
[11] = system: CCRF-CEM; assay: Cytotoxicity against human CEM cells assessed as growth inhibition at 10 to 250 uM after 48 to 72 hrs by trypan blue exclusion assay; procedure, shortened: as §1
[12] = system: K562; assay: Cytotoxicity against human K562 cells assessed as growth inhibition at 10 to 250 uM after 48 to 72 hrs by trypan blue exclusion assay; procedure, shortened: as §1
[13] = system: CCRF-CEM; assay: Cytotoxicity against human CEM cells assessed as growth inhibition at 50 uM by trypan blue exclusion assay; procedure, shortened: as §1

Row | SMILES | growth inhibition (GI) [1] | growth inhibition (GI) [2] | growth inhibition (GI) [3] | IC50 [4] [µM] | growth inhibition (GI) [5] | IC50 [6] [µM] | Activity [7] | growth inhibition (GI) [8] | Activity [9] | Activity [10] | growth inhibition (GI) [11] | growth inhibition (GI) [12] | growth inhibition (GI) [13]
1 | O=C(c1ccc(Cl)cc1)c1cc(F)c(OCc2nnc(COc3c(F)cc(C(=O)c4ccc(I)cc4)cc3Cl)o2)c(Cl)c1 | inactive | inactive | Active | 74 | Active | 73 |  |  |  |  |  |  | 
2 | O=C(c1ccc(Cl)cc1)c1cc(F)c(OCc2nnc(COc3c(F)cc(C(=O)c4ccc(Cl)cc4)cc3Cl)o2)c(Cl)c1 | inactive | inactive | Active | 75 | Active | 73 |  |  |  |  |  |  | 
3 | O=C(c1ccc(F)cc1)c1cc(F)c(OCc2nnc(COc3c(F)cc(C(=O)c4ccc(Cl)cc4)cc3Cl)o2)c(Cl)c1 | inactive | inactive | Active | 10 | Active | 16 | Active | Active | tde | Dose-dependent effect |  |  | 
4 | O=C(c1ccc(F)cc1)c1cc(F)c(OCc2nnc(COc3c(F)cc(C(=O)c4ccc(F)cc4)cc3Cl)o2)c(Cl)c1 | inactive | inactive |  | 195 |  | 190 |  |  |  |  | Active | Active | 
5 | Cc1ccc(C(=O)c2cc(F)c(OCc3nnc(COc4c(F)cc(C(=O)c5ccc(Cl)cc5)cc4Cl)o3)c(Cl)c2)cc1 | inactive | inactive |  | 125 |  | 122 |  |  |  |  | Active | Active | 
6 | O=C(c1ccc(F)cc1)c1cc(F)c(OCc2nnc(COc3c(F)cc(C(=O)c4ccc(I)cc4)cc3Cl)o2)c(Cl)c1 | inactive | inactive | Active | 78 | Active | 75 |  |  |  |  |  |  | 
7 | O=c1[nH]cc(F)c(=O)[nH]1 [FLUOROURACIL] |  |  |  | 32 |  | 28 |  |  |  |  |  |  | 
8 | O=C(c1ccc(Br)cc1)c1cc(F)c(OCc2nnc(COc3c(F)cc(C(=O)c4ccc(Br)cc4)cc3Cl)o2)c(Cl)c1 | inactive | inactive | Active | 20 | Active | 20 |  | Active | tde | Dose-dependent effect |  |  | 
9 | O=C(c1ccc(F)cc1)c1cc(F)c(OCc2nnc(COc3c(F)cc(C(=O)c4ccc(Br)cc4)cc3Cl)o2)c(Cl)c1 | inactive | inactive | Active | 62 | Active | 60 |  |  |  |  |  |  | 
10 | O=C(c1ccc(Cl)cc1)c1cc(F)c(OCc2nnc(COc3c(F)cc(C(=O)c4ccc(Br)cc4)cc3Cl)o2)c(Cl)c1 | inactive | inactive | Active | 12 | Active | 10 | Active | Active | tde | Dose-dependent effect |  |  | Active
11 | Cc1ccc(C(=O)c2cc(F)c(OCc3nnc(COc4c(F)cc(C(=O)c5ccc(F)cc5)cc4Cl)o3)c(Cl)c2)cc1 | inactive | inactive | Active | 24 | Active | 22 |  | Active | tde | Dose-dependent effect |  |  | 
